Experimental data: ChEMBL document CHEMBL1122036, “Use of adenine nucleotide derivatives to assess the potential of exo-active-site-directed reagents as species- or isozyme-specific enzyme inactivators. 3. Synthesis of adenosine 5'-triphosphate derivatives with N6- or 8-substituents bearing iodoacetyl groups” (J Med Chem, 1982)

Experiments:
Rattus norvegicus [1] = species: Rattus norvegicus; test: Substrate concentration for half maximum-velocity in rat kidney pyruvate kinase was determined; assay type: ADME, organism-based; conditions: in vivo
Method in brief: (§1)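 Rat muscle, liver and kidney pyruvate kinase isozymes, isolated as before, with ADP analogues as substrate. Optical density change at 340 nm, 22-24 °C, 1 mL. Five or more substrate concentrations. Km and Vmax come from linear Lineweaver-Burk plots, with Vmax relative to ADP (100).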

Rattus norvegicus [2] = species: Rattus norvegicus; test: Substrate concentration for half maximum- reaction velocity in rat liver pyruvate kinase; assay type: ADME, organism-based; conditions: in vivo; method in brief: as §1
Rattus norvegicus [3] = species: Rattus norvegicus; test: Substrate property, maximum velocity relative to ADP (100) in rat liver pyruvate kinase was determined; assay type: ADME, organism-based; conditions: in vivo; method in brief: as §1
Rattus norvegicus [4] = species: Rattus norvegicus; test: Substrate property, maximum velocity relative to ADP (100) in rat kidney pyruvate kinase was determined; assay type: ADME, organism-based; conditions: in vivo; method in brief: as §1
Rattus norvegicus [5] = species: Rattus norvegicus; test: Substrate property, maximum velocity relative to ADP (100) in rat muscle pyruvate kinase was determined; assay type: ADME, organism-based; conditions: in vivo; method in brief: as §1
Rattus norvegicus [6] = species: Rattus norvegicus; test: Substrate concentration for half maximum-velocity in rat muscle pyruvate kinase was determined.; assay type: ADME, organism-based; conditions: in vivo; method in brief: as §1
[7] = Reaction velocity relative to ATP (=1) in yeast hexokinase was determined at 5 mM concentration.; assay type: ADME; conditions: 5000 µM
Rattus norvegicus [8] = species: Rattus norvegicus; test: Maximum velocity relative to ADP (100) in rat muscle pyruvate kinase was determined; assay type: ADME, organism-based; conditions: in vivo; method in brief: as §1
[9] = Substrate property, maximum velocity relative to ADP (100) in rat muscle pyruvate kinase was determined; conditions: in vitro
Rattus norvegicus [10] = species: Rattus norvegicus; test: Maximum velocity in rat liver adenylate kinase III relative to ATP(=100); assay type: ADME, organism-based; conditions: in vivo
Method in brief: (§2)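 Rat liver AK II and AK III, isolated as before. Optical density change at 340 nm followed at 22-24 °C in 1 mL. Five or more substrate concentrations; stocks contained equimolar MgCl2. Vmax comes from linear Lineweaver-Burk plots and is expressed relative to ATP (100).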

Rattus norvegicus [11] = species: Rattus norvegicus; test: Maximum velocity in rat liver adenylate kinase II relative to ATP(=100); assay type: ADME, organism-based; conditions: in vivo; method in brief: as §2
[12] = target: Adenylate kinase 2, mitochondrial (Rattus norvegicus, UniProt P29410); test: Competitive inhibition of adenylate kinase II in rat liver with respect to ATP; assay type: tissue-based
Method in brief: (§3)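 Rat liver adenylate kinase isozymes (AK II, AK III), isolated as before. Read as rate of change in optical density at 340 nm, 22-24 °C, 1 mL final volume. Five or more levels of ATP at each of two inhibitor levels, inhibitor at 1-5 times the inhibition constant. Ki taken from replots of inhibitor concentration vs Lineweaver-Burk slopes. Stocks contained equimolar MgCl2.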

[13] = target: GTP:AMP phosphotransferase AK3, mitochondrial (Rattus norvegicus, UniProt P29411); test: Competitive inhibition of adenylate kinase III in rat liver with respect to ATP; assay type: tissue-based; method in brief: as §3
Chain of GTP:AMP phosphotransferase AK3, mitochondrial (P29411 whole entry): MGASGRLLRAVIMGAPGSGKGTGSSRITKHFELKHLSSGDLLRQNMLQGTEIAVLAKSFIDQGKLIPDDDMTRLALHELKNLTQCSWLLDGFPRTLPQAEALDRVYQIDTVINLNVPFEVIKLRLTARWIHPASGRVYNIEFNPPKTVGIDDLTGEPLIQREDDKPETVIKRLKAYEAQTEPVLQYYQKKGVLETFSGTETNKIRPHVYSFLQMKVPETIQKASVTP

A Km (Rattus norvegicus [1]) of 1700 µM, a Km (Rattus norvegicus [2]) of 700 µM and a Vmax (Rattus norvegicus [3]) of 21% were found for `CC(=O)N(C)CCCCN(C)c1ncnc2c1ncn2[C@@H]1O[C@H](COP(=O)(O)OP(=O)(O)O)[C@@H](O)[C@H]1O` in this work. For the same compound, the Vmax (Rattus norvegicus [4]) was 18%, the Vmax (Rattus norvegicus [5]) was 20% and the Km (Rattus norvegicus [6]) was 3600 µM.

For `CN(CCCN(C)C(=O)CCCCNc1ncnc2c1ncn2[C@@H]1O[C@H](COP(=O)(O)OP(=O)(O)OP(=O)(O)O)[C@@H](O)[C@H]1O)C(=O)CCCCNC(=O)CI`, the “Velocity relative to ATP” value [7] was 0.73.

For `CN(CCCCN(C)c1ncnc2c1ncn2[C@@H]1O[C@H](COP(=O)(O)OP(=O)(O)OP(=O)(O)O)[C@@H](O)[C@H]1O)C(=O)CCCNC(=O)CI`, the “Velocity relative to ATP” value [7] was 1.2.

A Vmax (Rattus norvegicus [8]) of 1.5% and a Km (Rattus norvegicus [6]) of 70 µM were found for `CN(CCCN(C)C(=O)CCCCNc1ncnc2c1ncn2[C@@H]1O[C@H](COP(=O)(O)OP(=O)(O)O)[C@@H](O)[C@H]1O)C(=O)CCCCNC(=O)OCc1ccccc1` in this work.

A Vmax [9] of 0% and a Vmax (Rattus norvegicus [5]) of 0% were found for `CC(=O)NCCCCCCNc1nc2c(N)ncnc2n1[C@@H]1O[C@H](COP(=O)(O)OP(=O)(O)O)[C@@H](O)[C@H]1O` in this work.

With `O=C(CI)NCCCCCCCCNc1ncnc2c1ncn2[C@@H]1O[C@H](COP(=O)(O)OP(=O)(O)OP(=O)(O)O)[C@@H](O)[C@H]1O` the “Velocity relative to ATP” value [7] was 1.8.

In the case of `Nc1ncnc2c1nc(NCCCCCCCCNC(=O)CI)n2[C@@H]1O[C@H](COP(=O)(O)OP(=O)(O)OP(=O)(O)O)[C@@H](O)[C@H]1O`, the “Velocity relative to ATP” value [7] is reported as 0.54.

A Vmax (Rattus norvegicus [10]) of 0%, a Vmax (Rattus norvegicus [11]) of 0% and a Ki [12] of 1100 µM were found for `CC(=O)N(C)CCCCN(C)c1ncnc2c1ncn2[C@@H]1O[C@H](COP(=O)(O)OP(=O)(O)OP(=O)(O)O)[C@@H](O)[C@H]1O` in this work. The Ki [13] was 900 µM.
